Here are results for nine molecules from ChEMBL document CHEMBL1124947, “Cationic antiprotozoal drugs. Trypanocidal activity of 2-(4'-formylphenyl)imidazo[1,2-a]pyridinium guanylhydrazones and related derivatives of quaternary heteroaromatic compounds” (J Med Chem, 1990).

Test [1] has as its system Mus musculus. Description: Fraction of mice that were cured after oral administration at a dose of 212 mg/kg and I.C.E. value of 0.84. Format: functional.
For test [2], the system named is Mus musculus. Description: Fraction of mice that were cured after oral administration at a dose of 3.3 mg/kg and I.C.E. value of 0.84. In kind it is functional.
For test [3], the system named is Mus musculus. Description: Fraction of mice that were cured after oral administration at a dose of 1.67 mg/kg and I.C.E. value of 0.84. Format: functional.
Test [4] has as its system Mus musculus. Description: Fraction of mice that were cured after subcutaneous administration at a dose of 106 mg/kg and I.C.E. value of 0.54. In kind it is functional.
The test system of test [5] is Mus musculus. Description: Trypanocidal Activity at I.C.E. value 0.54 when administered subcutaneously. In kind it is functional. Summed up:
(§1)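 Blood-stage T. rhodesiense infection came from a standard inoculum lethal to all untreated mice. Drug was given by subcutaneous injection to groups of five mice. Survival beyond 30 days counted as cure. […] Sub-curative doses scored 0, and data were normalized at each dose.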

Test [6] concerns Mus musculus. Description: Fraction of mice that were cured after subcutaneous administration at a dose of 3.3 mg/kg and I.C.E. value of 0.54. In kind it is functional.
For test [7], the system named is Mus musculus. Description: Curative activity of the Compound after Subcutaneous administration at a dose of 1.67 mg/kg and I.C.E. value of 0.54 for 30 days; 10/10. In kind it is functional.
Test [8] relates to Mus musculus. Description: Fraction of mice that were cured after oral administration at a dose of 106 mg/kg and I.C.E. value of 0.49.
The subject of test [9] is Mus musculus. Description: Fraction of mice that were cured after oral administration at a dose of 26 mg/kg and I.C.E. value of 0.84. In kind it is functional.
The subject of test [10] is Mus musculus. Description: Fraction of mice that were cured after oral administration at a dose of 13 mg/kg and I.C.E. value of 0.84. Format: functional.
The subject of test [11] is Mus musculus. Description: Fraction of mice that were cured after subcutaneous administration at a dose of 212 mg/kg and I.C.E. value of 0.54. Format: functional.
Test [12] relates to Mus musculus. Description: Fraction of mice that were cured after subcutaneous administration at a dose of 53 mg/kg and I.C.E. value of 0.54. In kind it is functional.
In test [13] the test system is Mus musculus. Description: Curative activity of the Compound after Subcutaneous administration at a dose of 0.83 mg/kg and I.C.E. value of 0.54 for 30 days; 27/30. In kind it is functional.
The test system of test [14] is Mus musculus. Description: Curative activity of the Compound after oral administration at a dose of 26 mg/kg and I.C.E. value of 0.49 for 30 days; 10/10. Format: functional.
Test [15] deals with Mus musculus. Description: Curative activity of the Compound after oral administration at a dose of 53 mg/kg ( T-Toxic) and I.C.E. value of 0.49 for 30 days; 5/5. In kind it is functional.
For test [16], the system named is Mus musculus. Description: Curative activity of the Compound after oral administration at a dose of 424 mg/kg ( T-Toxic)and I.C.E. value of 0.49 for 30 days; 10/10. Format: functional.
Test [17] concerns Mus musculus. Description: Curative activity of the Compound after oral administration at a dose of 106 mg/kg ( T-Toxic)and I.C.E. value of 0.49 for 30 days; 5/5. Format: functional.
For test [18], the system named is Mus musculus. Description: Curative activity of the Compound after Subcutaneous administration at a dose of 0.42 mg/kg and I.C.E. value of 0.54 for 30 days; 2/5. In kind it is functional.
The test system of test [19] is Mus musculus. Description: Curative activity of the Compound after Subcutaneous administration at a dose of 26 mg/kg ( T-Toxic) and I.C.E. value of 0.54 for 30 days; 11/15. Format: functional.
The test system of test [20] is Mus musculus. Description: Curative activity of the Compound after Subcutaneous administration at a dose of 13 mg/kg and I.C.E. value of 0.54 for 30 days; 10/10. In kind it is functional.
Test [21] deals with Mus musculus. Description: Fraction of mice that were cured after subcutaneous administration at a dose of 6.6 mg/kg and I.C.E. value of 0.54. In kind it is functional.
Test [22] concerns Mus musculus. Description: Fraction of mice that were cured after subcutaneous administration at a dose of 424 mg/kg and I.C.E. value of 0.54. Format: functional.
The subject of test [23] is Mus musculus. Description: Curative activity of the Compound after oral administration at a dose of 13 mg/kg and I.C.E. value of 0.49 for 30 days; 2/5. In kind it is functional.
Test [24] concerns Mus musculus. Description: Fraction of mice that were cured after subcutaneous administration at a dose of 13 mg/kg and I.C.E. value of 0.54. Format: functional.
In test [25] the test system is Mus musculus. Description: Fraction of mice that were cured after subcutaneous administration at a dose of 0.83 mg/kg and I.C.E. value of 0.54. In kind it is functional.
Test [26] concerns Mus musculus. Description: Trypanocidal Activity at I.C.E. value 0.48 when administered perorally. In kind it is functional.
Test [27] deals with Mus musculus. Description: Fraction of mice that were cured after oral administration at a dose of 0.42 mg/kg and I.C.E. value of 0.84. In kind it is functional.
Test [28] concerns Mus musculus. Description: Fraction of mice that were cured after oral administration at a dose of 0.83 mg/kg and I.C.E. value of 0.84. In kind it is functional.
Test [29] has as its system Mus musculus. Description: Curative activity of the Compound after Subcutaneous administration at a dose of 6.6 mg/kg and I.C.E. value of 0.54 for 30 days; 5/5. In kind it is functional.
Test [30] has as its system Mus musculus. Description: Fraction of mice that were cured after subcutaneous administration at a dose of 26 mg/kg and I.C.E. value of 0.54. Format: functional.
In test [31] the test system is Mus musculus. Description: Curative activity of the Compound after Subcutaneous administration at a dose of 3.3 mg/kg and I.C.E. value of 0.54 for 30 days; 24/25. In kind it is functional.
The subject of test [32] is Mus musculus. Description: Fraction of mice that were cured after subcutaneous administration at a dose of 0.42 mg/kg and I.C.E. value of 0.54. In kind it is functional.
Test [33] has as its system Mus musculus. Description: Fraction of mice that were cured after oral administration at a dose of 53 mg/kg and I.C.E. value of 0.84. In kind it is functional.
In test [34] the test system is Mus musculus. Description: Fraction of mice that were cured after oral administration at a dose of 6.6 mg/kg and I.C.E. value of 0.84. In kind it is functional.
In test [35] the test system is Mus musculus. Description: Fraction of mice that were cured after subcutaneous administration at a dose of 1.67 mg/kg and I.C.E. value of 0.54. Format: functional.
Test [36] deals with Mus musculus. Description: Fraction of mice that were cured after oral administration at a dose of 424 mg/kg and I.C.E. value of 0.84. In kind it is functional.
Test [37] deals with Mus musculus. Description: Curative activity of the Compound after oral administration at a dose of 212 mg/kg ( T-Toxic)and I.C.E. value of 0.49 for 30 days; 5/5. Format: functional.
Test [38] relates to Mus musculus. Description: Trypanocidal Activity at I.C.E. value 0.44 when administered subcutaneously. Format: functional. Summed up:
as §1

Test [39] relates to Mus musculus. Description: Trypanocidal Activity at I.C.E. value 0.25 when administered perorally. In kind it is functional.
Test [40] concerns Mus musculus. Description: Trypanocidal Activity at I.C.E. value 0.53 when administered subcutaneously. In kind it is functional. Summed up:
as §1

Test [41] concerns Mus musculus. Description: Trypanocidal Activity at I.C.E. value 0.90 when administered subcutaneously. Format: functional.
The test system of test [42] is Mus musculus. Description: Trypanocidal Activity at I.C.E. value 0.44 when administered perorally. Format: functional.
The subject of test [43] is Trypanosoma brucei rhodesiense. Description: In Vitro measurement of inhibition of Leucine uptake in cell culture of Trypanosoma rhodesiense. In kind it is functional. Conditions: read-out: ID50 (the source's name). Summed up:
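Trypanosomes harvested from infected rats, cultured 3 h with several concentrations of drug, usually 0.1–100 µg/mL. Radiolabeled L-leucine uptake measured. ID50 is the concentration in µg/mL giving 50% inhibition of incorporation.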

Test [44] deals with Mus musculus. Description: Trypanocidal Activity at I.C.E. value 0.64 when administered perorally. Format: functional.
The test system of test [45] is Mus musculus. Description: Trypanocidal Activity at I.C.E. value 0.39 when administered subcutaneously. Format: functional. Summed up: as §1
Test [46] relates to Trypanosoma brucei rhodesiense. Description: In Vitro measurement of inhibition of thymidine uptake in cell culture of Trypanosoma rhodesiense. Format: functional. Conditions: read-out: ID50 (the source's name). Summed up: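 Parasites harvested from infected rats and incubated 3 h across a drug concentration series, usually 0.1–100 µg/mL. Incorporation of radiolabeled thymidine measured. ID50 is the concentration (µg/mL) producing 50% inhibition.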

Test [47] deals with Mus musculus. Description: Trypanocidal Activity at I.C.E. value 0.71 when administered subcutaneously. Format: functional. The gist of the method:
(§2)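 Mice, in groups of five per dose, were given a standard inoculum of blood-stage T. rhodesiense that is lethal to all untreated controls, then dosed subcutaneously. Usually 11 dose levels were used (2^n × 0.42 mg/kg).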

Test [48] has as its system Mus musculus. Description: Trypanocidal Activity at I.C.E. value 0.32 when administered perorally. Format: functional.
In test [49] the test system is Mus musculus. Description: Trypanocidal Activity at I.C.E. value 0.24 when administered subcutaneously. In kind it is functional. The gist of the method:
as §1

The subject of test [50] is Mus musculus. Description: Trypanocidal Activity at I.C.E. value 0.77 when administered subcutaneously. Format: functional. Summed up: as §2
In test [51] the test system is Mus musculus. Description: Trypanocidal Activity at I.C.E. value 0.31 when administered subcutaneously. In kind it is functional. The gist of the method: as §1
In test [52] the test system is Mus musculus. Description: Trypanocidal Activity at I.C.E. value 0.16 when administered perorally. In kind it is functional.

For `C[n+]1c(-c2ccc(/C=N/NC(=N)N)cc2)cn2ccccc21.Cc1ccc(S(=O)(=O)O)cc1.Cc1ccc(S(=O)(=O)[O-])cc1`, the Fraction cured in test [1] came to 1; in test [2] it was 0; in test [3] it was 0; in test [4], 0; in test [6] it was 0.96; in test [8] it was 1. Besides, the Fraction cured in [9] came to 1; in test [10] it was 0.4; in [11] it was 0; in [12] it was 0; in test [21] it was 1; in test [22], 0. The Fraction cured in test [24] is 1; in [25] it was 0.9; in [27] it was 0; in [28], 0; in test [30], 0.73; in [32], 0.4. In addition, the Fraction cured in [33] was determined as 1; in test [34] it was 0; in test [35], 1; in test [36] it was 1. The CD50 in test [5] amounted to 0.8 mg/kg; in test [26], 26 mg/kg. The Survivors in test [7] is on record as 10; in [13] it was 27; in test [14], 10; in test [15], 5; in [16] it was 10; in test [17], 5. For the same molecule, the Survivors in [18] was 2; in [19] it was 11; in test [20], 10; in test [23] it was 2; in test [29], 5; in [31] it was 24. This molecule also gave a Survivors in [37] of 5.
For `Br.CC/N=C(\NCC)N/N=C/c1ccc(OCc2cn3ccccc3[n+]2C)cc1.[Br-]`, the figures for the CD50 in test [38] and in [39] were 0.8 mg/kg and 106 mg/kg, respectively.
Molecule `Br.Cc1ccn2cc(-c3ccc(/C=N/NC(=N)N4CCOCC4)cc3)[n+](C)c2c1.[Br-]` gave a CD50 in test [40] of 0.4 mg/kg.
On to `Br.Cc1cccc2n1cc(/C=C/c1ccc(/C=N/NC(=N)N3CCCC3)cc1)[n+]2C.[Br-]`, for which the CD50 came out at 0.4 mg/kg in test [41] and 53 mg/kg in test [42].
For `Br.C[n+]1c(-c2ccc(/C=N/NC(=N)N3CCCC3)cc2)cn2ccccc21.[Br-]`, the IC50 in [43] and in test [46] was 0.6 µg/mL throughout. In addition, the CD50 in test [44] stood at 6.6 mg/kg; in test [45], 0.06 mg/kg.
With `Br.CCCCNC(=N)N/N=C/c1ccc(-c2cn3ccc(C)cc3[n+]2C)cc1.[Br-]`, the CD50 in test [47] was 0.4 mg/kg; in [48], 26 mg/kg.
In test [49], `Br.C/N=C(/N/N=C/c1ccc(-c2cn3ccccc3[n+]2C)cc1)SC.[Br-]` had a CD50 of 26 mg/kg.
As for `Br.Cc1ccc2n(c1)cc(/C=C/c1ccc(/C=N/NC(=N)N3CCCC3)cc1)[n+]2C.[Br-]`, in test [50], the CD50 was 0.4 mg/kg.
On to `Br.C[n+]1ccccc1COc1ccc(/C=N/NC2=NCCCN2)cc1.[Br-]`, for which the CD50 was 6.6 mg/kg in [51] and 212 mg/kg in test [52].
